Activity calls are given as the source filed them. No cut-off for these calls is given here.
What was measured:
SMMC-7721 [1] = assay: Antiproliferative activity against human SMMC7721 cells assessed as inhibition of cell proliferation at 25 uM after 72 hrs by MTT assay relative to control; format: functional; details: SMMC-7721, 72 h
Method in brief: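 Cells in DMEM with 10% FBS, plated at 10^4 cells/mL, adhered overnight. Treated at 25 μM for 72 h. MTT added for the last 4 h, formazan dissolved in DMSO, A570 read. Inhibition expressed as percent of untreated. Mean + SD from three separate measurements.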

SMMC-7721 [2] = assay: Antiproliferative activity against human SMMC7721 cells after 72 hrs by MTT assay; format: functional, cell-based; details: SMMC-7721, 72 h
Method in brief: (§1)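 Cells in DMEM with 10% FBS, 10^4 cells/mL, adhered overnight at 37 °C, 5% CO2. Treated in triplicate with a range of concentrations for 72 h. MTT (5 mg/mL solution) added for the last 4 h, formazan dissolved in DMSO, absorbance read at 570 nm. IC50 calculated from percent inhibition. Mean ± SD of three independent experiments.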

SGC-7901 = assay: Antiproliferative activity against human SGC7901 cells after 72 hrs by MTT assay; format: functional, cell-based; details: SGC-7901, 72 h; method in brief: as §1
HCT-116 = assay: Antiproliferative activity against human HCT116 cells after 72 hrs by MTT assay; format: functional, cell-based; details: HCT-116, 72 h; method in brief: as §1
PC-3 = assay: Induction of apoptosis in human PC3 cells; format: functional, cell-based
SMMC-7721 [3] = assay: Induction of apoptosis in human SMMC7721 cells assessed as apoptotic cells at 3.2 uM after 72 hrs by FITC-Annexin-V/7AAD/propidium iodide staining based flow cytometry relative to control; format: functional
Method in brief: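 SMMC-7721 cells cultured overnight, then treated in triplicate with 0.2, 0.8 or 3.2 μM, vehicle, or ADM (3.2 μM) for 72 h. Stained with annexin V and PI (methods section: APC-annexin V/7-AAD) for 15 min at room temperature. Mean ± SD of three independent experiments.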

SMMC-7721 [4] = assay: Induction of DNA double stranded breaks in human SMMC7721 cells assessed as increase in H2AX phosphorylation at S139 at 0.8 uM after 72 hrs by Western blot analysis; format: functional, cell-based
Method in brief: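 SMMC-7721 cells treated with vehicle, compound at 0.2, 0.8 or 3.2 μM, or ADM for 72 h. Lysates immunoblotted for H2AX pS139, p-p53 (Ser15), total p53 and β-actin, with ECL detection. Signals quantified by densitometry relative to β-actin, mean ± SD of three experiments.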

Row | Structure (SMILES) | inhibition at 25 µM (SMMC-7721 [1]) | IC50 (SMMC-7721 [2]) | IC50 (SGC-7901) | IC50 (HCT-116) | further results
1 | CCc1nn(C)c(CO/N=C\c2c(C)nn(C)c2Oc2ccc(OC)cc2)c1Cl | < 80% | – | – | – | –
2 | Cc1nn(C)c(Oc2ccc(Cl)cc2)c1/C=N\OCc1c(Cl)c(-c2ccc(Cl)cc2)nn1C | 80% | 6.82 µM | 7.51 µM | 4.67 µM | –
3 | CCc1nn(C)c(CO/N=C/c2c(C)nn(C)c2Oc2ccccc2C)c1Cl | < 80% | – | – | – | –
4 | Cc1nn(C)c(Oc2ccc(F)cc2)c1/C=N\OCc1c(Cl)c(-c2ccc(Cl)cc2)nn1C | 80% | 3.23 µM | 4.43 µM | 7.25 µM | –
5 | Cc1nn(C)c(Oc2ccc(F)cc2)c1/C=N\OCc1c(Cl)c(-c2ccc(F)cc2)nn1C | 80% | 6.64 µM | 7.08 µM | 8.02 µM | –
6 | Cc1nn(C)c(Oc2ccc(Br)cc2)c1/C=N\OCc1c(Cl)c(-c2ccc(Cl)cc2)nn1C | 80% | 7.13 µM | 5.96 µM | 5.91 µM | –
7 | CCc1nn(C)c(CO/N=C/c2c(C)nn(C)c2Oc2ccccc2F)c1Cl | < 80% | – | – | – | –
8 | CCc1nn(C)c(CO/N=C/c2c(C)nn(C)c2Oc2ccc(C)cc2)c1Cl | < 80% | – | – | – | –
9 | Cc1ccc(Oc2c(/C=N\OCc3c(Cl)c(-c4ccc(F)cc4)nn3C)c(C)nn2C)cc1 | 80% | 5.23 µM | 4.62 µM | 2.91 µM | –
10 | Cc1nn(C)c(Oc2ccc(OC(F)(F)F)cc2)c1/C=N\OCc1c(Cl)c(-c2ccc(F)cc2)nn1C | 80% | 5.21 µM | 2.97 µM | 2.31 µM | –
11 | CCc1nn(C)c(CO/N=C/c2c(C)nn(C)c2Oc2ccccc2Cl)c1Cl | < 80% | – | – | – | –
12 | Cc1nn(C)c(Oc2ccc(OC(F)(F)F)cc2)c1/C=N\OCc1c(Cl)c(-c2ccc(Cl)cc2)nn1C | 80% | 8.67 µM | 3.22 µM | 3.02 µM | –
13 | CCc1nn(C)c(CO/N=C/c2c(C)nn(C)c2Oc2cccc(C)c2)c1Cl | < 80% | – | – | – | –
14 | CCc1nn(C)c(CO/N=C/c2c(C)nn(C)c2Oc2ccc(I)cc2)c1Cl | < 80% | – | – | – | –
15 | CCc1nn(C)c(CO/N=C/c2c(C)nn(C)c2Oc2cccc(Cl)c2)c1Cl | < 80% | – | – | – | –
16 | CCc1nn(C)c(CO/N=C/c2c(C)nn(C)c2Oc2ccc(Br)cc2)c1Cl | < 80% | – | – | – | –
17 | COc1ccc(Oc2c(/C=N\OCc3c(Cl)c(-c4ccc(F)cc4)nn3C)c(C)nn2C)cc1 | 80% | 2.05 µM | 2.84 µM | 1.18 µM | –
18 | CCc1nn(C)c(CO/N=C/c2c(C)nn(C)c2Oc2ccc(F)cc2)c1Cl | < 80% | – | – | – | –
19 | CCc1nn(C)c(CO/N=C\c2c(C)nn(C)c2Oc2ccc(OC(F)(F)F)cc2)c1Cl | < 80% | – | – | – | –
20 | Cc1ccc(Oc2c(/C=N\OCc3c(Cl)c(-c4ccc(Cl)cc4)nn3C)c(C)nn2C)cc1 | 80% | 5.84 µM | 3.73 µM | 2.85 µM | –
21 | CCc1nn(C)c(CO/N=C\c2c(C)nn(C)c2Oc2ccccc2OC(F)(F)F)c1Cl | < 80% | – | – | – | –
22 | Cc1nn(C)c(Oc2ccc(Cl)cc2)c1/C=N\OCc1c(Cl)c(-c2ccc(F)cc2)nn1C | 80% | 7.97 µM | 8.11 µM | 6.03 µM | –
23 | CCOC(=O)c1cc(-c2ccccc2)nn1Cc1ccc(Cl)nc1 | – | – | – | – | IC50 (PC-3): 15.2 µM
24 | CCc1nn(C)c(CO/N=C/c2c(C)nn(C)c2Oc2ccccc2OC)c1Cl | < 80% | – | – | – | –
25 | CCc1nn(C)c(CO/N=C/c2c(C)nn(C)c2Oc2ccc(Cl)cc2)c1Cl | < 80% | – | – | – | –
26 | O=c1[nH]cc(F)c(=O)[nH]1 [FLUOROURACIL] | – | 37.8 µM | 34.4 µM | 29.5 µM | –
27 | COc1cccc2c1C(=O)c1c(O)c3c(c(O)c1C2=O)C[C@@](O)(C(=O)CO)C[C@@H]3O[C@H]1C[C@H](N)[C@H](O)[C@H](C)O1.Cl [DOXORUBICIN HYDROCHLORIDE] | 80% | 2.67 µM | 4.12 µM | 2.31 µM | Activity (SMMC-7721 [3]): 47.5%; Activity (SMMC-7721 [4]): Active
